Cl transport mod: modulators of human KCC2 chloride dependent transport; KCC2 cells, thallium flux FluoZin-2 fluorescence; B-score of Tl+ flux slope (higher = more flux/activation; lower = inhibition) at 10 µM; hit rate 2.2% among 190,000; AID 1456;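 active = thallium flux slope and its plate-corrected score both differing from the plate sample mean at a set confidence after two filtering rounds, in either direction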;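 note: slope of fluorescence scaled to starting intensity during 10 to 20 s after thallium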
Autophagy mod: alters autophagy in cells. calls only at 10 µM (by protocol). MEF GFP-LC3 puncta imaging; test concentration mostly 10 µM. hit rate 0.98% among 190,000;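 active = percentage of spot-positive cells more than 3 SD above its plate mean, without a fluorescence outlier flag or 80% toxicity; inconclusive = no clear call, values can overlap the other calls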;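 note: spot-positive cell cutoff set from DMSO-treated cells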
SKKanGAS inh: inhibitors of SKKanGAS S. pyogenes growth in kanamycin (SK-promoter or general growth effect) | BacTiter-Glo, 6 h | inhibition, % at 7.5 µM | hit rate 1.3% among 300,000;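 active = mean replicate score, as percent of positive control median, at least 50; inconclusive = mean below 50 but one replicate at or above 50; inactive = mean and every replicate below 50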;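 note: strain carries kanamycin resistance gene driven by streptokinase promoter and grows in 40 µg/ml kanamycin; loss of luminescence reflects streptokinase promoter inhibition or plain growth inhibition; 0% = median of DMSO wells and 100% = positive control at its reference dose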
WT yeast gro inh: growth inhibition of WT yeast, mitochondrial fusion screen; mitochondrial fusion phenotypic screen, WT strain; inhibition, % at 10 µM; hit rate 2.1% among 190,000; in the data active = inhibition above about 58%; tested in S. cerevisiae
Insulin prom up: MIN6 insulin promoter up-regulation; MIN6 insulin promoter-GFP reporter, high-content imaging; active compounds read high; z-score at 5 µM; hit rate 0.3% among 190,000;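 active = z-score above 3 at 5 µM with at least 500 cells counted in the well; inconclusive = wells under 500 cells, flagged as cytotoxic or low count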
Rad51 HR inh: Rad51 (human) homologous recombination inhibition; hit rate 0.085% among 200,000; hRad51 DNA strand exchange, fluorescence dequenching; inhibition, % at 10 µM; Q06609;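 active = inhibition above 40% at the single screening dose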;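 note: 0% = DMSO control wells and 100% = blanks with heterologous ssDNA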
Target sequence (Q06609 whole entry, looked up): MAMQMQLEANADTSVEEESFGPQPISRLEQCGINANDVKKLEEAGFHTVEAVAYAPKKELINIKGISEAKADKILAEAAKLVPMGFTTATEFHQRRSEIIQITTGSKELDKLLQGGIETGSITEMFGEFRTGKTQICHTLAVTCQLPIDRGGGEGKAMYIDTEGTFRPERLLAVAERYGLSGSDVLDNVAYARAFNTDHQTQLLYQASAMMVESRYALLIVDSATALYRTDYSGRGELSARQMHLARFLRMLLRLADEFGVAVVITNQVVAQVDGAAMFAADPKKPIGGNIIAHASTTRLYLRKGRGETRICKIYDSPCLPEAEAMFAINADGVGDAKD
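Assay system: Human Rad51 nucleoprotein filaments preassembled on unlabelled ssDNA | Reagent: Donor/quencher-labelled 47-bp dsDNA substrate | Doses: One concentration, 10 µM final | Times: 37 °C 15-min filament assembly, 30-min compound preincubation, 15-min exchange | Technique: Fluorescein emission 520 nm, excitation 485 nm | Benchmarks: Plate control and blank wells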
* = called active by the depositor; i = inactive; ? = inconclusive; . = no result given; + = active, no number. A selection: hits, their analogues and other compounds. The true share with any hit is near 4.2%.

SMILES	Cl transport mod	Autophagy mod	SKKanGAS inh	WT yeast gro inh	Insulin prom up	Rad51 HR inh
COc1ccc(/C=C/C(=O)NC(=S)NNC(=O)c2ccco2)cc1OC	.	.	84*	.	-1.1	-2
CC(C)(C)c1ccc(C(=O)N/N=C/c2ccccn2)cc1	.	.	63*	.	.	.
O=C(O)c1ccc2c(c1)C1C=CCC1C(c1cc3c(cc1Br)OCO3)N2 (stereo not drawn)	.	i	16	35	0.27	-7
CCc1cccc(C)c1NC(=O)CN1CCN(S(=O)(=O)c2ccc(C(C)(C)C)cc2)CC1	.	.	5	.	.	.
O=C(NNC(=S)NC(=O)c1cccs1)c1ccc(NC(=O)c2ccccc2)cc1	0.59	i	92*	-15	-0.73	-3
C=C(C)COc1ccc(-c2[nH]ncc2Oc2ccccc2OCC)c(O)c1	.	i	77*	-21	2.6	1
COCc1cc(=O)[nH]c2c1c(-c1ccccc1)nn2C	0.31	.	0	.	0.03	-6
Cc1ccccc1NC(=S)Nc1cccc2cnccc12	-1.1	i	8	39	-0.32	3
Cc1cc(N2CCN(c3ccccc3)CC2)n2ncnc2n1	-0.83	i	3	-15	-1.2	-1
CC1CCN(S(=O)(=O)c2ccc(S(=O)(=O)N3CCCN(Cc4ccccc4)C3)cc2)CC1	-0.14	i	.	.	.	.
O=C(Nc1ccccc1F)NC1CC1	-1.7	i	7	4	0.36	3
O=C(CSc1nnc(-c2c[nH]c3ccccc23)o1)N(Cc1ccccc1)c1ccc(F)cc1	0.98	i	23	59*	.	4
O=c1[nH][nH]c(-c2ccccc2)c1C=Nc1ccccc1	1.4	i	18	80*	0.43	.
COc1ccc(CC(=O)NNC(=O)c2ccco2)cc1	.	.	-4	.	.	.
CCCn1c(=S)[nH]c2sc3c(c2c1=O)CCCC3	.	.	15	.	.	.
c1ccc(Nc2scc(-c3ccccc3)[n+]2Cc2ccco2)cc1	-0.68	i	14	67*	1.9	-16
CC1(C(=O)NC(=S)NNC(=O)c2ccncc2)CCCCC1	2.8	i	54*	2	-0.03	13
On1onc2c3cc(-c4ccccc4)nc3ccc21	-0.63	i	.	81*	?	.
C/C(=N\Nc1cc(-c2ccccc2)nc(-c2ccc(Br)cc2)n1)c1cccc(N)c1	1.2	i	.	.	.	-5
CC(C)CSC1=NSC2=NC(=O)/C(=C\c3coc4ccccc4c3=O)C(=N)N12	i	i	61*	14	0.09	i
Cc1cc(S(=O)(=O)N(Cc2ccccc2)Cc2ccc(N(C)C)cc2)ccc1-n1cnnn1	1.1	i	-3	-4	-0.99	-2
CCN1CCN(CCNC(=O)c2ccc(/C=C3/Sc4ccccc4N(Cc4cccc(Cl)c4)C3=O)cc2)CC1	-0.36	+	28	98*	-2.1	.
Cc1[nH]c2ccccc2c1C(c1ccccn1)c1c(C)[nH]c2ccccc12	1.4	i	72*	15	1.1	3
O=C(COc1ccc(Cl)cc1)NNC(=O)c1ccccc1C(=O)O	.	.	9	.	.	.
CCCN1C(=O)/C(=C/c2c(N3CCNC(=O)C3CC(=O)OC)nc3c(C)cccn3c2=O)SC1=S (stereo not drawn)	i	.	.	.	6.5*	i
SMILES	Cl transport mod	Autophagy mod	SKKanGAS inh	WT yeast gro inh	Insulin prom up	Rad51 HR inh
C=CCSc1nc2c(c(C3CC=CCC3)c1C#N)CCC2 (stereo not drawn)	0.27	i	40	61*	.	3
CCC(=O)N1c2ccccc2NC2=C(C(=O)CC(C)(C)C2)C1c1ccc(O)c(OC)c1 (stereo not drawn)	.	.	0	.	.	.
Cc1nn(-c2ccccc2)c(C)c1/C=N/n1c(-c2ccc(C(C)(C)C)cc2)n[nH]c1=S	2.7	i	87*	39	-0.05	1
CC(/C=C/c1ccc(N(C)C)cc1)=N\N=C1\NC(=O)CC(C(=O)Nc2ccccc2)S1 (stereo not drawn)	-0.12	i	75*	46	-0.13	-52
CCc1ccc(-c2cc(C)no2)cc1S(=O)(=O)N1CCN(c2cc(C)ccc2C)CC1	.	.	7	.	.	.
Cn1c(=O)cc(C(=O)N/N=C/c2ccc(F)cc2)[nH]c1=O	1.1	.	0	.	-0.01	1
N#C/C(=C/c1ccc(N2CCOCC2)o1)c1ccc(Cl)cc1	0.037	+	-11	9	.	.
CC(SCc1ccccc1)C(=O)Nc1ccc(F)cc1 (stereo not drawn)	-0.38	i	-2	11	0.5	3
CC(C)(C)OC(=O)[C@H](Cc1ccccc1)NC(=O)c1nc[nH]c1C(=O)NCCCCCN	.	.	5	.	.	.
CC1CCCC2(C1)NC(=S)c1c(sc3c1CCCC3)N2 (stereo not drawn)	54*	i	16	7	-0.5	-2
COC(=O)C(c1ccccc1)C(C(=O)OC)c1ccccc1 (stereo not drawn)	.	.	1	.	.	.
COc1ccc2cc(/C(C)=N/NC(=S)Nc3cc(S(=O)(=O)N4CCOCC4)ccc3N3CCOCC3)ccc2c1	1.5	+	12	-18	-3.2	-5
OC1CCCN(c2c3c(nc4cc(-c5cccc(Cl)c5)nn24)CCC3)C1 (stereo not drawn)	-0.84	i	10	67*	-1.1	0
c1ccc(CSc2ncnc3c2oc2ccccc23)cc1	0.49	i	52*	.	.	-3
Cc1ccc(Cl)cc1N1CCN(S(C)(=O)=O)CC1	.	i	-1	2	0.76	-4
COc1ccc(Nc2c3c(nc4c(-c5ccccc5)c(C)nn24)CCC3)cc1	0.15	i	33	62*	0.05	-5
CCSc1nnc(NC(=O)C2CC(=O)N(Cc3ccccc3)C2)s1 (stereo not drawn)	-0.0033	i	15	5	-0.08	.
O=C(CSc1nnc(Cc2ccccc2)o1)N1CCc2ccccc21	-2.7	i	-9	8	-0.83	85*
CC1(C)CC(=O)C2=C(C1)N(c1ccc(F)cc1)C(=O)C2(O)C(F)(F)F (stereo not drawn)	.	i	-10	84*	1.1	.
COC(=O)C1=CN(Cc2ccc(OC)cc2)C=C(C(=O)OC)C1c1ccsc1	-1.7	i	-11	15	-0.29	-6
O=C(O)COC(=O)Cc1ccccc1Nc1c(Cl)cccc1Cl	.	.	1	.	.	.
Cc1cc(F)ccc1S(=O)(=O)Nc1ncnc2sc3c(c12)CCC3	-1.5	i	1	18	-0.49	-8
COC(=O)c1cc(CSc2nc3ccccc3c(=O)n2C)oc1C	.	.	-1	.	.	.
C=C(CC1([C@@H](NP(=O)(c2ccccc2)c2ccccc2)[C@H]2C[C@@H]2CCCC)CC1)c1ccccc1	-0.94	i	77*	17	-1.6	4
CCC(Sc1nc2cc3c(cc2c(=O)n1Cc1ccco1)OCO3)C(=O)NCCOC (stereo not drawn)	-0.6	i	3	18	0.29	-1
Cc1cc(C)nc(CCNC(=O)c2cc(COc3ccccc3)on2)n1	.	.	-9	.	.	.
O=C(CSc1nncs1)N1c2ccccc2Sc2ccccc21	1.3	i	3	-3	0.54	-4
